Common to all, as to type: functional
In test [1] the test system is MDA-MB-468. The test is described as follows: Potency index, ratio of staurosporine IC50 to compound IC50 for antiproliferative activity against human MDA-MB-468 cells measured after 48 hrs under CoCl2-induced hypoxic condition by MTT assay. (Tetrazolium dyes change colour on reduction, which living cells bring about.)
For test [2], the system named is MDA-MB-468. The test is described as follows: Potency index, ratio of staurosporine IC50 to compound IC50 for antiproliferative activity against human MDA-MB-468 cells measured after 48 hrs under normoxic condition by MTT assay.
Test [3] has as its system MCF7. The test is described as follows: Induction of cell cycle arrest in human MCF7 cells assessed as accumulation at G2/M phase at IC50 concentration incubated for 24 hrs by PI/RNase staining based flow cytometric analysis. The procedure, abridged:
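Cells were washed in ice-cold PBS, fixed in ice-cold 70% ethanol, treated with 100 µg/mL RNase and stained with 40 µg/mL PI. DNA content was read by flow cytometry, with sub-G1 compared against control.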

Test [4] deals with MCF7. The test is described as follows: Induction of apoptosis in human MCF7 cells assessed as early apoptotic cells by Annexin V-FITC/propidium iodide staining based flow cytometric analysis (reference value: 0.47 %). (In general: In flow cytometry, cells or beads pass a laser one at a time.)
Test [5] concerns MCF7. The test is described as follows: Induction of apoptosis in human MCF7 cells assessed as fold increase in apoptotic cells by Annexin V-FITC/propidium iodide staining based flow cytometric analysis relative to control.

Molecules are shown by their SMILES. Calls of active or inactive are those of the source. The rule behind the calls is not given here.

Take `Cc1ccc(-c2nc3c(/N=N/c4ccc(S(N)(=O)=O)cc4)c(N)nn3c(N)c2C#N)cc1`: the results for the “Ratio IC50” value in test [1] and in test [2] were 2.1 and 3.1, respectively.

In the case of `N#Cc1c(-c2ccc(F)cc2)nc2c(/N=N/c3ccc(S(N)(=O)=O)cc3)c(N)nn2c1N`, in test [3], the result was Active. Moreover, the Activity in test [4] was 6.58%. Moreover, in test [5], the “fold change (FC)” value was found to be 23.

Regarding `N#Cc1c(-c2ccc(Cl)cc2)nc2c(/N=N/c3ccc(S(N)(=O)=O)cc3)c(N)nn2c1N`, the outcome in test [3] was Active. In addition, the Activity in test [4] amounted to 5.88%. Besides, the “fold change (FC)” value in test [5] came out at 18.
